{"source": "paper PMC6634314", "about": "(Cell chemical biology, 2019)", "key": {"[1]": {"target": "T1, YES1 (Homo sapiens, UniProt P07947)", "T1 sequence (P07947 whole entry)": "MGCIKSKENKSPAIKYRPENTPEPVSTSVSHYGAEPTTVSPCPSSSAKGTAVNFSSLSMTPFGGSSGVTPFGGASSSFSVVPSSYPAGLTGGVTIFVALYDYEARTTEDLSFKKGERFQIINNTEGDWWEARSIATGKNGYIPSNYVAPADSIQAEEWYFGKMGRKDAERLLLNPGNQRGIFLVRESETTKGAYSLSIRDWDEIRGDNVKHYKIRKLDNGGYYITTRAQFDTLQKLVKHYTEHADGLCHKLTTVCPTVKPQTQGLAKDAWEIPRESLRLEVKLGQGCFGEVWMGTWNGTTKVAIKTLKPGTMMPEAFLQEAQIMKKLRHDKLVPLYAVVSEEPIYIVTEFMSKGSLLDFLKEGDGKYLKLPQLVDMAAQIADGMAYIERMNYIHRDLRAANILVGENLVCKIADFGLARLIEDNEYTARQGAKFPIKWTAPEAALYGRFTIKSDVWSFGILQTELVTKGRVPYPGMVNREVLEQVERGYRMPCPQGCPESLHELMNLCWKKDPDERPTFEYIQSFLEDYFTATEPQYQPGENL", "assay": "MIB washout assay", "type": "binding", "conditions": "H23 cells, 1 μM 4h, MIB pulldown ratio SM1-71/SM1-71-R"}, "[2]": {"test_system": "MAP2K1", "assay": "MIB washout assay", "type": "binding, Human", "conditions": "H23 cells, 1 μM 4h, MIB pulldown ratio SM1-71/SM1-71-R"}, "[3]": {"target": "T2, AAK1 (Homo sapiens, UniProt Q2M2I8)", "T2 sequence (Q2M2I8 whole entry)": "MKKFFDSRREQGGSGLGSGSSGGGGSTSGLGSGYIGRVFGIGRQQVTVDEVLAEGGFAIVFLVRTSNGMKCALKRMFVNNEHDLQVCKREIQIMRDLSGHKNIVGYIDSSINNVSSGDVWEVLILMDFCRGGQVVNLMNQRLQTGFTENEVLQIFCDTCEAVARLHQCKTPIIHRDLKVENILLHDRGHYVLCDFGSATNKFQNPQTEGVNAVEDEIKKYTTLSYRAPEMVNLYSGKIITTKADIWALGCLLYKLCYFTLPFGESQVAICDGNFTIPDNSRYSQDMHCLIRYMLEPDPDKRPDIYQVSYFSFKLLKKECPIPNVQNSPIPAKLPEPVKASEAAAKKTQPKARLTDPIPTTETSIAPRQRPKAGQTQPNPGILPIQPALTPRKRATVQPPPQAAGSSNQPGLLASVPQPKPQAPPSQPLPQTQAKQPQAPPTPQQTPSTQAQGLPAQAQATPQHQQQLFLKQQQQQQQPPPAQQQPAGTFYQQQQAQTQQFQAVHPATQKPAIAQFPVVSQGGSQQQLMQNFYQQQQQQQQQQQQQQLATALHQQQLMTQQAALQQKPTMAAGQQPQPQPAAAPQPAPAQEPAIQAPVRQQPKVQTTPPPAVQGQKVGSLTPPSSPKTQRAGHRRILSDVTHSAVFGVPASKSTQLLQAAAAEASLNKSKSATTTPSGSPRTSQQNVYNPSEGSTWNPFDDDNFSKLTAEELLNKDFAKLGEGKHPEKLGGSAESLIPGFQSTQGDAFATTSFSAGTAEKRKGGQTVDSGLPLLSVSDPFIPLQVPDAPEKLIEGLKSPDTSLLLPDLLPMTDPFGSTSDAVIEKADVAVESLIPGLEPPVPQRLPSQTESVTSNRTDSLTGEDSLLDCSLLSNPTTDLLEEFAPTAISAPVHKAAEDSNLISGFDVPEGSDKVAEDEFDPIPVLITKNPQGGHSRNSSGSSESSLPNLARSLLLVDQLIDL", "assay": "MIB washout assay", "type": "binding", "conditions": "H23 cells, 1 μM 4h, MIB pulldown ratio SM1-71/SM1-71-R"}, "[4]": {"target": "SRC (Homo sapiens, UniProt P12931)", "sequence (P12931 whole entry)": "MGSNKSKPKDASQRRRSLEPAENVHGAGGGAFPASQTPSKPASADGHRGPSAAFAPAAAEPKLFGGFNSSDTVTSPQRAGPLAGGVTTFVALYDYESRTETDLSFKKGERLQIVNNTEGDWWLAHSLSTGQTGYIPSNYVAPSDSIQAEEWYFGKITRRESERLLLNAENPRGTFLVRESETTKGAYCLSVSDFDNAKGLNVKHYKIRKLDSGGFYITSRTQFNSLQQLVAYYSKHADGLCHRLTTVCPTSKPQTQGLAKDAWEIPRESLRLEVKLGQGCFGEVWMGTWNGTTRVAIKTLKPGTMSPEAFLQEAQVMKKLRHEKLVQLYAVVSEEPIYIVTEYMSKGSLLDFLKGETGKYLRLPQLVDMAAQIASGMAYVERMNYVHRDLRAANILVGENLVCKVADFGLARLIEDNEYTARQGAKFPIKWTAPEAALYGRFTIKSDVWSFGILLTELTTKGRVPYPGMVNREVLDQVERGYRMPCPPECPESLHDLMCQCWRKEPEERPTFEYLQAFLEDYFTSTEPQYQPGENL", "assay": "MIB washout assay", "type": "binding", "conditions": "H23 cells, 1 μM 4h, MIB pulldown ratio SM1-71/SM1-71-R"}, "[5]": {"target": "T3, BMP2K (Homo sapiens, UniProt Q9NSY1)", "T3 sequence (Q9NSY1 whole entry)": "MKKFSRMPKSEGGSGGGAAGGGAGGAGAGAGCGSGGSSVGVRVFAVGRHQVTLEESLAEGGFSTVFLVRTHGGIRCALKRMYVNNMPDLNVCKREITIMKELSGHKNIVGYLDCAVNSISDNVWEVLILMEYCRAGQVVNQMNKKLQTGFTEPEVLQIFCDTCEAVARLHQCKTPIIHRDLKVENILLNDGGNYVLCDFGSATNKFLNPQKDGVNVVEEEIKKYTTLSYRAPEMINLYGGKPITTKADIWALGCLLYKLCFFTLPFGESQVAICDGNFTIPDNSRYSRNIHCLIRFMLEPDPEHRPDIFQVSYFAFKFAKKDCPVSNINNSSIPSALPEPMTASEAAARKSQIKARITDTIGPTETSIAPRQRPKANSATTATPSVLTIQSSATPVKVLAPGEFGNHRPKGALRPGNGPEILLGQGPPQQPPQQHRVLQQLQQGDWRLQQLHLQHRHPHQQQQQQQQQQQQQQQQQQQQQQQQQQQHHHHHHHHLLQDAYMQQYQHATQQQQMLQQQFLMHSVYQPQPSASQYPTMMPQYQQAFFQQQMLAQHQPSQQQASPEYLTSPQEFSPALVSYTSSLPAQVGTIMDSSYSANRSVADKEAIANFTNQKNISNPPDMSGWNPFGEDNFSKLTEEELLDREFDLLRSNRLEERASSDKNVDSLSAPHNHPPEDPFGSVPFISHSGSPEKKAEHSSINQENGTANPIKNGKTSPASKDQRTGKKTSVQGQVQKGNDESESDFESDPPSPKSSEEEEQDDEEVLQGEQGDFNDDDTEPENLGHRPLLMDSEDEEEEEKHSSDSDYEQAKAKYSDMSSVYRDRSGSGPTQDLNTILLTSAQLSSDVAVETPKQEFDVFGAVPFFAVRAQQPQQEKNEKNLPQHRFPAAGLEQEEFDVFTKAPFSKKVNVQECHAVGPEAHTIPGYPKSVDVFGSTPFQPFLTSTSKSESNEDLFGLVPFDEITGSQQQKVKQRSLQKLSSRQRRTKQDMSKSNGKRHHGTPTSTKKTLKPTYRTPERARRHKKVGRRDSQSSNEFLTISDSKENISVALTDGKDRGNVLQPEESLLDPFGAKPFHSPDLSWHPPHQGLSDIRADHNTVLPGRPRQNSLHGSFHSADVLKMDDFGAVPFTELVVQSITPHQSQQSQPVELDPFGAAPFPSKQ", "assay": "MIB washout assay", "type": "binding", "conditions": "H23 cells, 1 μM 4h, MIB pulldown ratio SM1-71/SM1-71-R"}, "[6]": {"test_system": "MAP3K1", "assay": "MIB washout assay", "type": "binding, Human", "conditions": "H23 cells, 1 μM 4h, 0h post-washout, MIB pulldown ratio SM1-71/SM1-71-R"}, "[7]": {"test_system": "MAPK1", "assay": "MIB washout assay", "type": "binding, Human", "conditions": "H23 cells, 1 μM 4h, MIB pulldown ratio SM1-71/SM1-71-R"}, "[8]": {"test_system": "PIK3C3", "assay": "MIB washout assay", "type": "binding, Human", "conditions": "H23 cells, 1 μM 4h, MIB pulldown ratio SM1-71/SM1-71-R"}, "[9]": {"test_system": "PIK3R4", "assay": "MIB washout assay", "type": "binding, Human", "conditions": "H23 cells, 1 μM 4h, MIB pulldown ratio SM1-71/SM1-71-R"}, "[10]": {"test_system": "EPHA10", "assay": "MIB washout assay", "type": "binding, Human", "conditions": "H23 cells, 1 μM 4h, MIB pulldown ratio SM1-71/SM1-71-R"}, "[11]": {"test_system": "CDK9", "assay": "MIB washout assay", "type": "binding, Human", "conditions": "H23 cells, 1 μM 4h, MIB pulldown ratio SM1-71/SM1-71-R"}, "[12]": {"test_system": "IGF1R", "assay": "MIB washout assay", "type": "binding, Human", "conditions": "H23 cells, 1 μM 4h, MIB pulldown ratio SM1-71/SM1-71-R"}, "[13]": {"test_system": "PIP5K1A", "assay": "MIB washout assay", "type": "binding, Human", "conditions": "H23 cells, 1 μM 4h, MIB pulldown ratio SM1-71/SM1-71-R"}, "[14]": {"test_system": "MAP3K11", "assay": "MIB washout assay", "type": "binding, Human", "conditions": "H23 cells, 1 μM 4h, MIB pulldown ratio SM1-71/SM1-71-R"}, "[15]": {"test_system": "MAPK3", "assay": "MIB washout assay", "type": "binding, Human", "conditions": "H23 cells, 1 μM 4h, MIB pulldown ratio SM1-71/SM1-71-R"}, "[16]": {"test_system": "LYN", "assay": "MIB washout assay", "type": "binding, Human", "conditions": "H23 cells, 1 μM 4h, MIB pulldown ratio SM1-71/SM1-71-R"}, "[17]": {"test_system": "TGFBR1", "assay": "MIB washout assay", "type": "binding, Human", "conditions": "H23 cells, 1 μM 4h, MIB pulldown ratio SM1-71/SM1-71-R"}, "[18]": {"test_system": "ACVR1B", "assay": "MIB washout assay", "type": "binding, Human", "conditions": "H23 cells, 1 μM 4h, MIB pulldown ratio SM1-71/SM1-71-R"}, "[19]": {"test_system": "FYN", "assay": "MIB washout assay", "type": "binding, Human", "conditions": "H23 cells, 1 μM 4h, MIB pulldown ratio SM1-71/SM1-71-R"}, "[20]": {"test_system": "CSNK1D", "assay": "MIB washout assay", "type": "binding, Human", "conditions": "H23 cells, 1 μM 4h, MIB pulldown ratio SM1-71/SM1-71-R"}, "[21]": {"test_system": "TNIK", "assay": "MIB washout assay", "type": "binding, Human", "conditions": "H23 cells, 1 μM 4h, MIB pulldown ratio SM1-71/SM1-71-R"}, "[22]": {"test_system": "CSNK1G3", "assay": "MIB washout assay", "type": "binding, Human", "conditions": "H23 cells, 1 μM 4h, MIB pulldown ratio SM1-71/SM1-71-R"}, "[23]": {"test_system": "TEC", "assay": "MIB washout assay", "type": "binding, Human"}, "[24]": {"test_system": "PTK2", "assay": "MIB washout assay", "type": "binding, Human"}, "[25]": {"target": "MAP2K7 (Homo sapiens, UniProt O14733)", "sequence (O14733 whole entry, species assumed)": "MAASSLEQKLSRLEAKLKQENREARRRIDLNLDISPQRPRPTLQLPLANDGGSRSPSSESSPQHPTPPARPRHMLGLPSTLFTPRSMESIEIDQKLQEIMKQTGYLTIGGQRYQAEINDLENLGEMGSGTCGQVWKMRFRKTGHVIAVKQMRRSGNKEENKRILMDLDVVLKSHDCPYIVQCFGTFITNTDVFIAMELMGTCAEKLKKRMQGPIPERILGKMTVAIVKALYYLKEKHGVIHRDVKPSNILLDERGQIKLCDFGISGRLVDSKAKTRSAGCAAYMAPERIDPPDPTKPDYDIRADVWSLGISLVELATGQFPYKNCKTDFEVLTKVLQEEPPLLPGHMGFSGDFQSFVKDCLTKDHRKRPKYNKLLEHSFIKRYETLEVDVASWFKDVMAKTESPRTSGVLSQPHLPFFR", "assay": "mass shift assay", "type": "binding", "conditions": "incubated 4 and 24h", "method_in_brief": "(§1)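 Kinase protein at 0.12 mM in 10 mM HEPES pH 7.5, 500 mM NaCl, incubated with 0.2 mM test compound at 4°C for 4 h and 24 h. Samples were diluted in 0.1% formic acid and desalted on a C3 pre-column. ESI-TOF was run in positive mode at 120 V, and intact mass was obtained by deconvolution to detect the adduct.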"}, "[26]": {"target": "GSK3B (Homo sapiens, UniProt P49841)", "assay": "mass shift assay", "type": "binding", "conditions": "incubated 4 and 24h", "method_in_brief": "as §1"}, "[27]": {"target": "MAPK3 (Homo sapiens, UniProt P27361)", "sequence (P27361 whole entry)": "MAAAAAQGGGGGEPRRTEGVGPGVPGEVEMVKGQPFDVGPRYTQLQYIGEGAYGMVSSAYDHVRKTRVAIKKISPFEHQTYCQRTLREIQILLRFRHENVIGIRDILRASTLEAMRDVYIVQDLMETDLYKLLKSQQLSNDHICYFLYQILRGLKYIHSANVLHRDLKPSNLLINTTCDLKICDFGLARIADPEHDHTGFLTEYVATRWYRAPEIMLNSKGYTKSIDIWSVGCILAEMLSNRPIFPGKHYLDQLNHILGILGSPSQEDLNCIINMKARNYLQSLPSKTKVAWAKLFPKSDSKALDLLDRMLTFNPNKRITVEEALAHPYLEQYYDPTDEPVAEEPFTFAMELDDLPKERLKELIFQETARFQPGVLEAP", "assay": "mass shift assay", "type": "binding", "conditions": "incubated 4 and 24h", "method_in_brief": "as §1"}, "[28]": {"target": "MAP2K1 (Homo sapiens, UniProt Q02750)", "sequence (Q02750 whole entry, species assumed)": "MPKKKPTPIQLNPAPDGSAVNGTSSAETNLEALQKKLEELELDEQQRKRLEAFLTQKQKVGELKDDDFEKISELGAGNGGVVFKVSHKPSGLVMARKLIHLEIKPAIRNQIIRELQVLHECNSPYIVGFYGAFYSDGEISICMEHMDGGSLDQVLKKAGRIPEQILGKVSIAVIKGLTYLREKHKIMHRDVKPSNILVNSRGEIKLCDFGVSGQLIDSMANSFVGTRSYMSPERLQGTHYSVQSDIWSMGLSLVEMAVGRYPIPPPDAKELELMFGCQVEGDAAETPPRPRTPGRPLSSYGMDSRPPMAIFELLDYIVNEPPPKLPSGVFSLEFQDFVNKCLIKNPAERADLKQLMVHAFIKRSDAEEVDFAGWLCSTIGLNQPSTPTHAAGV", "assay": "mass shift assay", "type": "binding", "conditions": "incubated 4 and 24h", "method_in_brief": "as §1"}, "[29]": {"target": "MAP2K2 (Homo sapiens, UniProt P36507)", "sequence (P36507 whole entry, species assumed)": "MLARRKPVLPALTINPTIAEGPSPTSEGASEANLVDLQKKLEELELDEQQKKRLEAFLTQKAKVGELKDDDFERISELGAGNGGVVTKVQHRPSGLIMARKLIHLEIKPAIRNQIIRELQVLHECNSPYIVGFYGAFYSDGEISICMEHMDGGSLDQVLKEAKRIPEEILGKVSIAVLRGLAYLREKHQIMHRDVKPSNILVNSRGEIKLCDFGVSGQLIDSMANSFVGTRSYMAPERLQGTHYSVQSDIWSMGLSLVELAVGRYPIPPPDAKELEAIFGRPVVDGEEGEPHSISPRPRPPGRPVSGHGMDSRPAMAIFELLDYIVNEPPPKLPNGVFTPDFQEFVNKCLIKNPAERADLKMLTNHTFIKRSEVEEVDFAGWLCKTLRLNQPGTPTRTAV", "assay": "mass shift assay", "type": "binding", "conditions": "incubated 4 and 24h", "method_in_brief": "as §1"}, "[30]": {"target": "MAPK1 (Homo sapiens, UniProt P28482)", "assay": "mass shift assay", "type": "binding", "conditions": "incubated 4 and 24h", "method_in_brief": "as §1"}, "[31]": {"target": "T1, YES1", "assay": "MIB dose-dependent kinase inhibition assay", "type": "binding", "conditions": "read-out: IC50 in the MIB assay, H23 cell lysate, overnight 4°C"}, "[32]": {"target": "T2, AAK1", "assay": "MIB dose-dependent kinase inhibition assay", "type": "binding", "conditions": "read-out: IC50 in the MIB assay, H23 cell lysate, overnight 4°C"}, "[33]": {"target": "T3, BMP2K", "assay": "MIB dose-dependent kinase inhibition assay", "type": "binding", "conditions": "read-out: IC50 in the MIB assay, H23 cell lysate, overnight 4°C"}, "[34]": {"test_system": "CDK13", "conditions": "H23 cells, 1 μM 4h, MIB pulldown ratio SM1-71/SM1-71-R"}, "[35]": {"conditions": "H23 cells, 1 μM 4h, 0h post-washout, MIB pulldown ratio SM1-71/SM1-71-R"}, "[36]": {"conditions": "H23 cells, 1 μM 4h, 6h post-washout, MIB pulldown ratio SM1-71/SM1-71-R"}}, "note": "pIC50: −log10 of the molar value."}
{"smiles": "C=CC(=O)Nc1ccccc1Nc1nc(Nc2ccc(N3CCN(C)CC3)cc2)ncc1Cl", "note": "[SM1-71]", "values": [{"measurement": "BI-0h", "setting": "[1]; 0h post-washout", "value": 0.21}, {"measurement": "BI-6h", "setting": "[1]; 6h post-washout", "value": 0.1}, {"measurement": "BI-0h", "setting": "[2]; 0h post-washout", "value": 0.05}, {"measurement": "BI-6h", "setting": "[2]; 6h post-washout", "value": 0.36}, {"measurement": "BI-0h", "setting": "[3]; 0h post-washout", "value": 0.27}, {"measurement": "BI-6h", "setting": "[3]; 6h post-washout", "value": 0.32}, {"measurement": "BI-0h", "setting": "[4]; 0h post-washout", "value": 0.19}, {"measurement": "BI-6h", "setting": "[4]; 6h post-washout", "value": 0.13}, {"measurement": "BI-0h", "setting": "[5]; 0h post-washout", "value": 0.23}, {"measurement": "BI-6h", "setting": "[5]; 6h post-washout", "value": 0.27}, {"measurement": "BI-0h", "setting": "[6]", "value": 0.2}, {"measurement": "BI-0h", "setting": "[7]; 0h post-washout", "value": 0.19}, {"measurement": "BI-6h", "setting": "[7]; 6h post-washout", "value": 0.39}, {"measurement": "BI-0h", "setting": "[8]; 0h post-washout", "value": 0.28}, {"measurement": "BI-6h", "setting": "[8]; 6h post-washout", "value": 0.44}, {"measurement": "BI-0h", "setting": "[9]; 0h post-washout", "value": 0.36}, {"measurement": "BI-6h", "setting": "[9]; 6h post-washout", "value": 0.47}, {"measurement": "BI-0h", "setting": "[10]; 0h post-washout", "value": 0.72}, {"measurement": "BI-6h", "setting": "[10]; 6h post-washout", "value": 0.63}, {"measurement": "BI-0h", "setting": "[11]; 0h post-washout", "value": 0.46}, {"measurement": "BI-6h", "setting": "[11]; 6h post-washout", "value": 0.96}, {"measurement": "BI-0h", "setting": "[12]; 0h post-washout", "value": 0.45}, {"measurement": "BI-6h", "setting": "[12]; 6h post-washout", "value": 0.64}, {"measurement": "BI-0h", "setting": "[13]; 0h post-washout", "value": 0.56}, {"measurement": "BI-6h", "setting": "[13]; 6h post-washout", "value": 0.75}, {"measurement": "BI-0h", "setting": "[14]; 0h post-washout", "value": 0.6}, {"measurement": "BI-6h", "setting": "[14]; 6h post-washout", "value": 0.76}, {"measurement": "BI-0h", "setting": "[15]; 0h post-washout", "value": 0.62}, {"measurement": "BI-6h", "setting": "[15]; 6h post-washout", "value": 0.54}, {"measurement": "BI-0h", "setting": "[16]; 0h post-washout", "value": 1.1}, {"measurement": "BI-6h", "setting": "[16]; 6h post-washout", "value": 0.79}, {"measurement": "BI-0h", "setting": "[17]; 0h post-washout", "value": 1.09}, {"measurement": "BI-6h", "setting": "[17]; 6h post-washout", "value": 0.8}, {"measurement": "BI-0h", "setting": "[18]; 0h post-washout", "value": 0.9}, {"measurement": "BI-6h", "setting": "[18]; 6h post-washout", "value": 0.92}, {"measurement": "BI-0h", "setting": "[19]; 0h post-washout", "value": 0.81}, {"measurement": "BI-6h", "setting": "[19]; 6h post-washout", "value": 0.91}, {"measurement": "BI-0h", "setting": "[20]; 0h post-washout", "value": 0.71}, {"measurement": "BI-6h", "setting": "[20]; 6h post-washout", "value": 0.78}, {"measurement": "BI-0h", "setting": "[21]; 0h post-washout", "value": 0.67}, {"measurement": "BI-6h", "setting": "[21]; 6h post-washout", "value": 0.74}, {"measurement": "BI-0h", "setting": "[22]; 0h post-washout", "value": 0.77}, {"measurement": "BI-6h", "setting": "[22]; 6h post-washout", "value": 0.75}, {"measurement": "BI-0h", "setting": "[23]; [35]", "value": 1.02}, {"measurement": "BI-6h", "setting": "[23]; [36]", "value": 1.43}, {"measurement": "Binding", "setting": "[23]; class from BI 0h and 6h", "value": "Strongly Reversible (BI0h,6h greater than 1 suggesting a strong preference for reversible mode of inhibition)"}, {"measurement": "BI-0h", "setting": "[24]; [35]", "value": 1.3}, {"measurement": "BI-6h", "setting": "[24]; [36]", "value": 1.12}, {"measurement": "Binding", "setting": "[24]; class from BI 0h and 6h", "value": "Strongly Reversible (BI0h,6h greater than 1 suggesting a strong preference for reversible mode of inhibition)"}, {"measurement": "covalent adduct formation (mass shift)", "setting": "[25]", "value": "formed covalent adducts"}, {"measurement": "covalent adduct formation (mass shift)", "setting": "[26]", "value": "formed covalent adducts"}, {"measurement": "covalent adduct formation (mass shift)", "setting": "[27]", "value": "formed covalent adducts"}, {"measurement": "covalent adduct formation (mass shift)", "setting": "[28]", "value": "formed covalent adducts"}, {"measurement": "covalent adduct formation (mass shift)", "setting": "[29]", "value": "formed covalent adducts"}, {"measurement": "covalent adduct formation (mass shift)", "setting": "[30]", "value": "formed covalent adducts"}, {"measurement": "pIC50", "setting": "[31]", "value": "> 8.00"}, {"measurement": "pIC50", "setting": "[32]", "value": "> 8.00"}, {"measurement": "pIC50", "setting": "[33]", "value": "> 8.00"}, {"measurement": "BI-0h", "setting": "[34]; 0h post-washout", "value": 0.57}, {"measurement": "BI-6h", "setting": "[34]; 6h post-washout", "value": 0.57}]}
